Data set [1] can be described thus: Stability of the compound in phosphate buffer at pH 7 at 37 degC by HPLC. Format: physicochemical.
For data set [2], the system named is SK-OV-3. Put plainly: Antiproliferative activity against human SKOV3 cells assessed as growth inhibition measured after 48 hrs by MTT assay. Conditions: SK-OV-3, 48 h. The format is functional. An outline of the steps:
(§1)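 Cells seeded at 10,000 or 15,000 per well, incubated overnight at 37 °C, then exposed to serial three-fold dilutions of compound (10 mM DMSO stocks) for 48 h at 37 °C. MTT added for 4 h at 37 °C, absorbance read at 570 and 690 nm. Viability = 100×(T−T0)/(C−T0) versus vehicle. Triplicate wells; GI50 from log concentration versus normalized viability.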

Data set [3] in a line: Antiproliferative activity against human NCI-H232A cells assessed as growth inhibition measured after 48 hrs by MTT assay. The format is functional. Put shortly: as §1
The subject of data set [4] is DU-145. Put plainly: Antiproliferative activity against human DU145 cells assessed as growth inhibition measured after 48 hrs by MTT assay. Conditions: DU-145, 48 h. Format: functional. Put shortly:
as §1

Data set [5] deals with MDA-MB-231. Nature of the data set: Antiproliferative activity against human MDA-MB-231 cells assessed as growth inhibition measured after 48 hrs by MTT assay. The format is functional. To be noted: MDA-MB-231, 48 h. An outline of the steps:
as §1

Data set [6] has as its system HEK293. Put plainly: Inhibition of Pre-mRNA splicing in human HEK293 cells using biotin-labeled Ad2 pre-mRNA by exonjunction complex (EJC) immunoprecipitation assay.
Data set [7] in a line: Stability of the compound in phosphate buffer at pH 7.4 at 37 degC by HPLC. Format: physicochemical. An outline of the steps:
(§2)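 Compound (10 µL of 10 mM DMSO stock) added to 10 mL phosphate buffer pH 7.4 containing benzoic acid and DMSO, sealed and held at 37 °C. Samples (20 µL) analysed by reverse-phase C18 HPLC at multiple time points; half-life determined from remaining compound.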

Data set [8] is described as follows: Stability of the compound in phosphate buffer assessed as compound remaining after 8 to 78 hrs at pH 7.4 at 37 degC by HPLC. Format: physicochemical. An outline of the steps:
as §2

Data set [9] deals with HEK293. Put plainly: Inhibition of Pre-mRNA splicing in human HEK293 cells using p32-labeled CDC14-15 pre-mRNA by exonjunction complex (EJC) immunoprecipitation assay. The format is functional, cell-based.

Where only a bound is given, the exact number is not on record here.

Turning to `CC(=O)O[C@@H](C)/C=C\C(=O)N[C@@H]1C[C@H](C)[C@H](C/C=C(C)/C=C/[C@H]2O[C@](C)(O)C[C@@]3(CO3)[C@@H]2O)O[C@@H]1C`, the values for the half-life in data set [1] and in data set [7] were 4 h and 8 h, respectively. Further, the 50% growth inhibitory concentration (GI50) was 1.06 nM in [2], 1.94 nM in [3], 1.05 nM in data set [4] and 2.1 nM in [5]. This compound showed an IC50 in data set [6] of 580 nM. In data set [8], the Stability amounted to 38%. For the same compound, the inhibition entry in data set [9] is “Dose-dependent effect”.
On to `CC(=O)O[C@@H](C)/C=C\C(=O)N[C@@H]1C[C@H](C)[C@H](C/C=C(C)/C=C/[C@H]2O[C@H](CC(=O)O)C[C@@]3(CO3)[C@@H]2O)O[C@@H]1C` [THAILANSTATIN A], for which the GI50 in data set [2] turned out to be 2.69 nM; in [3], 2.26 nM; in [4] it was 1.11 nM; in data set [5], 2.58 nM. Also, the IC50 in data set [6] stood at 650 nM. The half-life in [7] was over 78 h. The Stability in data set [8] was found to be 65%.
For `CC(=O)O[C@@H](C)/C=C\C(=O)N[C@@H]1C[C@H](C)[C@H](C/C=C(C)/C=C/[C@H]2O[C@H](CC(=O)O)C[C@@](O)(CCl)[C@@H]2O)O[C@@H]1C` [THAILANSTATIN B], the GI50 came out at 4.94 nM in data set [2], 2.5 nM in data set [3], 3 nM in data set [4] and 6.22 nM in [5]. Moreover, the half-inhibitory concentration (IC50) in [6] was determined as 6180 nM. In data set [7], the half-life is 19 h.
As to `CC(/C=C/[C@H]1O[C@H](CC(=O)O)C[C@@](O)(CCl)[C@@H]1O)=C\C[C@@H]1O[C@H](C)[C@H](NC(=O)/C=C\[C@H](C)OC(=O)C(C)C)C[C@@H]1C` [THAILANSTATIN C], the 50% growth inhibitory concentration (GI50) in [2] was found to be 5.57 nM; in data set [3], 3.67 nM; in data set [4] it was 2.98 nM; in [5], 8.82 nM. In data set [6], this compound gave an IC50 of 6840 nM. This compound also showed a half-life in data set [7] of 25 h.

For the origin of these results see ChEMBL document CHEMBL2331206, “Genomics-guided discovery of thailanstatins A, B, and C As pre-mRNA splicing inhibitors and antiproliferative agents from Burkholderia thailandensis MSMB43” (J Nat Prod, 2013).
